Five molecules from paper PMC4818360 (Iranian Journal of Basic Medical Sciences, 2016) can be followed below.

A short description of assay [1]: Hydrogen peroxide scavenging assay. To be noted: at 0.312 mg/ml, 20 min, 230 nm, mean ± SD (n = 3). Summed up:
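H2O2 was made at 40 mM in saline phosphate buffer, pH 7.4, and its level checked at 230 nm. 100 μl of methanolic test compound or standard solution (0.312 mg/ml) went into 2 ml of H2O2 solution. A230 was read after 20 min against a blank of compound in buffer without H2O2. Scavenging % = (Ac−At)/Ac×100. BHT and gallic acid were standards; three replicates.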

Assay [2] is described as follows: DPPH free radical scavenging assay. To be noted: methanolic solutions, 30 min, 517 nm, mean ± SD (n = 3). Summed up: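 DPPH stock (60 μM in methanol), 1 ml, mixed with 1 ml of test compound or standard at 0.0125, 0.025, 0.05, 0.1 and 0.2 mg/ml. Shaken, left 30 min, then read at 517 nm. Scavenging % = (Ac−At)/Ac×100, where the control holds all reagents except the compound. BHT was the standard. IC50 came from logarithmic non-linear regression; three replicates.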
(DPPH is a stable violet radical that fades when it is reduced.)

The target in assay [3] is mushroom tyrosinase (EC 1.14.18.1) (Agaricus bisporus, UniProt C7FF04). The experiment in a line: biochemical.
mushroom tyrosinase (EC 1.14.18.1), sequence (C7FF04 1-392): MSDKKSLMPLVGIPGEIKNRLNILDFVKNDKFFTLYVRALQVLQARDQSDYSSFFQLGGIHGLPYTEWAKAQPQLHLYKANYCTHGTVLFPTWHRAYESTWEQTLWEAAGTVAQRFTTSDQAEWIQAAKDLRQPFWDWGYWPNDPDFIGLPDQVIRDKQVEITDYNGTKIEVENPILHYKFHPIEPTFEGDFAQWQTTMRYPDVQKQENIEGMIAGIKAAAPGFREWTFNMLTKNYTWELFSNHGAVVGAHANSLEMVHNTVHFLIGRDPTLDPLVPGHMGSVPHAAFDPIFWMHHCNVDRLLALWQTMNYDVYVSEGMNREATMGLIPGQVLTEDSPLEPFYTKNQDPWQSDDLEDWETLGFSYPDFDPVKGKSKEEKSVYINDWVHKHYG

As for `Cc1cc(C(C)(C)C)c(O)c(C(C)(C)C)c1` [BHT, Butylated hydroxyl toluene, reference compound], in assay [1], the “H2O2 Scavenging” value stood at 78.52±1.85%. The “IC50 values for DPPH” value in assay [2] worked out at 49.19 ± 1.7 µg/mL.
On to `Cn1cc(O)c(=O)cc1CNc1ccc(O)cc1` [Compound 3, 5-Hydroxy-2-[(4-hydroxyphenylamino)methyl]-1-methylpyridin-4(1H)-one], for which, in assay [3], the IC50 turned out to be 404 ± 14 µM. For the same molecule, the “H2O2 Scavenging” value in assay [1] turned out to be 63.70±1.49%. In addition, in assay [2], the “IC50 values for DPPH” value is 34.38 ± 1.9 µg/mL.
Taken in the same sequence, the figures for `COc1ccc(NCc2cc(=O)c(O)cn2C)cc1` [Compound 2, 5-Hydroxy-2-[(4-methoxyphenylamino)methyl]-1-methylpyridin-4(1H)-one] were 617 ± 19 µM, 64.97±0.96% and 44.62 ± 2.9 µg/mL.
For the molecule `O=c1cc(CNc2cccc([N+](=O)[O-])c2)[nH]cc1O` [Compound 11, 5-Hydroxy-2-[(3-nitrophenylamino)methyl]pyridin-4(1H)-one], the IC50 in assay [3] was determined as 217 ± 9 µM. Further, in assay [1], the “H2O2 Scavenging” value came to 61.77±1.16%. In assay [2], the “IC50 values for DPPH” value amounted to 25.17 ± 1.8 µg/mL.
Regarding `O=C(O)c1cc(O)c(O)c(O)c1` [Galic acid, gallic acid, reference compound], the “H2O2 Scavenging” value in assay [1] is 97.39±0.76%.

What is called IC50 is the concentration at which inhibition is half-maximal. Low values mean inhibition by little substance, high ones a need for much substance.
